ChEMBL document CHEMBL1955789, “3,4-Diarylpiperidines as potent renin inhibitors” (Bioorg Med Chem Lett, 2012)
pIC50: −log10 of the molar value.

How the values were obtained:
CYP3A4 [1] = biological target: T1, CYP3A4 (Homo sapiens, UniProt P08684); test: Reversible inhibition of CYP3A4 using testosterone as substrate assessed as remaining activity at 10 uM; format: ADME; settings: probe testosterone; read-out: Activity
CYP3A4 [2] = biological target: T1, CYP3A4; test: Time dependent inhibition of CYP3A4 using testosterone as substrate at 10 uM for 30 mins; format: ADME; settings: probe testosterone
Summary of the method: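 CYP3A4 conversion of testosterone (250 µM) to 6β-hydroxytestosterone compared before and after a 30 min preincubation with compound in DMSO. Result expressed as percentage activity loss; 0% change means no measurable time-dependent inhibition.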

Renin [3] = biological target: T2, Renin (Homo sapiens, UniProt P00797); test: Inhibition of human recombinant renin using QXL520-Lys-His-Pro-Phe-His-Leu-Val-Ile-His-Lys-(5-FAM) as substrate preincubated for 10 mins prior to substrate addition measure after 1 hr by fluorimetry in the presence of human plasma
T2 sequence (P00797 whole entry): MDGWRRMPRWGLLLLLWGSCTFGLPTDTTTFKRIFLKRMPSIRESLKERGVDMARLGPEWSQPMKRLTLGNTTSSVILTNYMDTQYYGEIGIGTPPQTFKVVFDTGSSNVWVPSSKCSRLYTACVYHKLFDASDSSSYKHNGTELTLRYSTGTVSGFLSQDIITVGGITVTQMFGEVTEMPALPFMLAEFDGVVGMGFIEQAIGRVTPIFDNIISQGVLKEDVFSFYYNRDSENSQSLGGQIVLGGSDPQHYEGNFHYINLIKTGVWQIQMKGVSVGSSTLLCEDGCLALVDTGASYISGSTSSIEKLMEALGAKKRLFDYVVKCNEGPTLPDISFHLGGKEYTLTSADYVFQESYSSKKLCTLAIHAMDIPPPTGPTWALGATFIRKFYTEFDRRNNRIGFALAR
Summary of the method: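 Frozen human EDTA-plasma thawed and centrifuged at 2900 g for 15 min. Recombinant human renin was added to the supernatant at 1 nM nominal, and inhibitor preincubation was 10 min at 37 °C. Q-FRET substrate was added in Tris/EDTA pH 7.2, then incubated 1 h at 37 °C. Fluorescence read at 0 and 1 h (ex 490 nm, em 520 nm). Means of at least two experiments.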

Renin [4] = biological target: T2, Renin; test: Inhibition of human recombinant renin using DNP-Lys-His-Pro-Phe-His-Leu-Val-Ile-His-D,L-Amp as substrate after 3 hrs by fluorimetry
Summary of the method: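 Human recombinant renin at 100 pM incubated with or without inhibitor and 6 µM Q-FRET substrate in 50 mM MOPS, 100 mM NaCl, pH 7.4, 0.002% Tween, 37 °C for 3 h. Fluorescence read at 0 and 3 h (ex 328 nm, em 388 nm). Values are means of at least two experiments.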

[5] = biological target: Voltage-gated inwardly rectifying potassium channel KCNH2 (Homo sapiens, UniProt Q12809); test: Inhibition of human ERG
[6] = Cmax in Sprague-Dawley rat at 30 mg/kg, po and 5 mg/kg, iv; format: ADME, organism-based; settings: in vivo
Rattus norvegicus [7] = test: Antihypertensive activity in rat dTGR model expressing human renin and angiotensinogen assessed as time of blood pressure lowering effect at 10 mg/kg, po; format: functional
[8] = Cmax in Beagle dog at 3 mg/kg, po and 1 mg/kg, iv; format: ADME, organism-based, Canis lupus familiaris; settings: in vivo
[9] = Clearance in Beagle dog at 3 mg/kg, po and 1 mg/kg, iv; format: ADME, organism-based, Canis lupus familiaris; settings: in vivo
[10] = Half life in Sprague-Dawley rat at 30 mg/kg, po and 5 mg/kg, iv; format: ADME, organism-based; settings: in vivo
[11] = Half life in Beagle dog at 3 mg/kg, po and 1 mg/kg, iv; format: ADME, organism-based, Canis lupus familiaris; settings: in vivo
Rattus norvegicus [12] = test: Antihypertensive activity in rat dTGR model expressing human renin and angiotensinogen assessed as decrease in blood pressure at 10 mg/kg, po; format: functional
[13] = Volume of distribution at steady state in Sprague-Dawley rat at 30 mg/kg, po and 5 mg/kg, iv; format: ADME, organism-based; settings: in vivo, read-out: Vdss
[14] = Volume of distribution at steady state in Beagle dog at 3 mg/kg, po and 1 mg/kg, iv; format: ADME, organism-based, Canis lupus familiaris; settings: in vivo, read-out: Vdss
[15] = Oral bioavailability in Beagle dog at 3 mg/kg; format: ADME, organism-based, Canis lupus familiaris; settings: in vivo
[16] = Oral bioavailability in Sprague-Dawley rat at 30 mg/kg; format: ADME, organism-based; settings: in vivo
[17] = Clearance in Sprague-Dawley rat at 30 mg/kg, po and 5 mg/kg, iv; format: ADME, organism-based; settings: in vivo

Sequence of Voltage-gated inwardly rectifying potassium channel KCNH2 (Q12809 whole entry): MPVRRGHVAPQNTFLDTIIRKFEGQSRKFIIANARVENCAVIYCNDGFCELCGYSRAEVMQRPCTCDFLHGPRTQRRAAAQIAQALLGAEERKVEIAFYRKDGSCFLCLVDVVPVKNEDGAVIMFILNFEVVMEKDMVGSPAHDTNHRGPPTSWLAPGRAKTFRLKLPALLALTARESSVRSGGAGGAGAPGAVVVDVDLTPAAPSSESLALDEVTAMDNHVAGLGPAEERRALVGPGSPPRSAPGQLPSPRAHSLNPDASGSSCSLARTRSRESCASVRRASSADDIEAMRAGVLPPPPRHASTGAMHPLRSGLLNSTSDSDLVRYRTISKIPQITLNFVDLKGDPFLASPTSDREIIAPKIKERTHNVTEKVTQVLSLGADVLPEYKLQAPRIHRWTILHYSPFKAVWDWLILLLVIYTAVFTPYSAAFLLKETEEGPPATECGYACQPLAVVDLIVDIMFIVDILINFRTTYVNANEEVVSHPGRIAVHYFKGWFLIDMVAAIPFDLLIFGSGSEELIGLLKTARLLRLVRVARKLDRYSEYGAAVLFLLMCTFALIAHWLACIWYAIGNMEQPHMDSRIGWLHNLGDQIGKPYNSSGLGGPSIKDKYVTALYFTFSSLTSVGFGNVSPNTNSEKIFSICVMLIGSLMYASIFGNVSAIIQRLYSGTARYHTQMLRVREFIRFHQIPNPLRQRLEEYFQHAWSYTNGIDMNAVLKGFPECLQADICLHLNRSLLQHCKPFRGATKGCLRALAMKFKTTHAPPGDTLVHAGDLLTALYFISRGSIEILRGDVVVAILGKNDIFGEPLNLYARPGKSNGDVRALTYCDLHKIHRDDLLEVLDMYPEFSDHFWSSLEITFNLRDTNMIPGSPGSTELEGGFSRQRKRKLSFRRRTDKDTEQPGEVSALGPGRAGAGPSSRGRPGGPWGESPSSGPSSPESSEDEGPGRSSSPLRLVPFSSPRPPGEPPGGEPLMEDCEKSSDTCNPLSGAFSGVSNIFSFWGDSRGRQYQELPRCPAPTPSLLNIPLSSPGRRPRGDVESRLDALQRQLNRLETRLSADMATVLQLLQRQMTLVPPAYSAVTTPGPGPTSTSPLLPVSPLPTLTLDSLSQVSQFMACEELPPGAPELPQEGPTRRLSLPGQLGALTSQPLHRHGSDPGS
T1 sequence (P08684 whole entry): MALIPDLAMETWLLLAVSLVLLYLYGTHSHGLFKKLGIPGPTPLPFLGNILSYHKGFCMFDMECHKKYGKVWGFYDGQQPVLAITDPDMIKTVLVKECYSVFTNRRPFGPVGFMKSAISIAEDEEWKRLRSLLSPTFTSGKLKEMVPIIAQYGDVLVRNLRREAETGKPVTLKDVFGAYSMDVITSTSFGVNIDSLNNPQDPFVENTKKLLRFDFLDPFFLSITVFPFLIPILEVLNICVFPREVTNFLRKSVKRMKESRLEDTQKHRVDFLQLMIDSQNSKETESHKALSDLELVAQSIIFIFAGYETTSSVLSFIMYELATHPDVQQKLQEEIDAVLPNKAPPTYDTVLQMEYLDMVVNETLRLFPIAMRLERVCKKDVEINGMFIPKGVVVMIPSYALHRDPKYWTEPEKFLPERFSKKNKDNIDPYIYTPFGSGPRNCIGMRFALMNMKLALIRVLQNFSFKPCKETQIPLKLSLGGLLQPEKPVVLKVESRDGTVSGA

Structure (SMILES)	activity at 10 µM (CYP3A4 [1]) [%]	inhibition at 0.5 h, 10 µM (CYP3A4 [2]) [%]	pIC50 (Renin [3])	pIC50 (Renin [4])	pIC50 [5]	further results
CC(=O)NCCc1ccccc1-c1ccc([C@H]2CNCC[C@@H]2c2ccc(F)c(F)c2)c(Cl)c1	98	49	8.12	9.30		
CC(=O)NCCc1ccccc1-c1ccc([C@H]2CNCC[C@@H]2c2cccnc2)c(Cl)c1	98	55	8.44	8.85		
CC(=O)NCCc1ccccc1-c1ccc([C@H]2CNCC[C@@]23OCc2cc(F)c(F)cc23)c(C)c1	88	68	8.89	9.77	5.29	
COCC(F)(F)COCc1ccc([C@@]2(O)CCNC[C@@H]2c2ccc(-c3ccccc3CCNC(C)=O)cc2C)cc1	76	37			5.01	
CC(=O)NCCc1ccccc1-c1ccc([C@H]2CNCC[C@@H]2c2ccn(C)c(=O)c2)c(Cl)c1	97	0			5.24	
CCC(=O)NCCc1ccccc1-c1ccc([C@H]2CNCC[C@@H]2c2ccn(C)c(=O)c2)c(Cl)c1	92	21	8.10	8.32	5.55	
COC(=O)NCCc1ccccc1-c1ccc([C@H]2CNCC[C@@H]2c2ccn(C)c(=O)c2)c(Cl)c1	92	46	8.21	8.45		
CCOC(=O)NCCc1ccccc1-c1ccc([C@H]2CNCC[C@@H]2c2ccn(C)c(=O)c2)c(Cl)c1	91	58	7.55	7.96	5.49	
COCC(=O)NCCc1ccccc1-c1ccc([C@H]2CNCC[C@@H]2c2ccn(C)c(=O)c2)c(Cl)c1			7.01	7.13		
CC(=O)NCCc1ccccc1-c1ccc([C@H]2CNCC[C@]2(O)c2ccc(F)c(F)c2)c(C)c1	87	40	8.31	9.30	5.38	
CC(=O)NCCc1ccccc1-c1ccc([C@H]2CNCC[C@@]23OC(=O)c2cc(F)c(F)cc23)c(C)c1	80	88	8.80	9.85	4.89	
COC[C@H](C)COCc1ccc([C@@]2(O)CCNC[C@@H]2c2ccc(-c3ccccc3CCNC(C)=O)cc2C)cc1	88	72			5.05	
CC(=O)NCCc1ccccc1-c1ccc([C@@H](CN)Cc2ccc(OCCOc3c(Cl)cc(C)cc3Cl)cc2)c(C)c1.Cl	53	74				Cmax [6]: 440 nM
CC(=O)NCCc1ccccc1-c1ccc([C@H]2CNCC[C@@H]2c2ccn(C)c(=O)c2)c(Cl)c1.Cl						Time (Rattus norvegicus [7]): 24 h; Cmax [8]: 350 nM; clearance [9]: 24 mL/min/kg; half-life [10]: 4 h; half-life [11]: 6.2 h; Activity (Rattus norvegicus [12]): 32 mmHg; Vd [13]: 25 L/kg; Vd [14]: 4.6 L/kg; Cmax [6]: 450 nM; bioavailability [15]: 30%; bioavailability [16]: 12%; clearance [17]: 115 mL/min/kg
